Measured values: ChEMBL document CHEMBL4627246, “Pyroglutamide-Based P2X7 Receptor Antagonists Targeting Inflammatory Bowel Disease” (J Med Chem, 2020)
Activity calls are given as the source filed them. No cut-off for these calls is given here.

target: T1, P2X purinoceptor 7 (Homo sapiens) (UniProt Q99572); assay: Antagonist activity at P2X7R in human THP1 cells assessed as inhibition of LPS and BzATP-induced ROS production at 10^-5 mol/L pretreated with compound followed by LPS/BzATP addition and measured up to 5 hrs by kinetic chemiluminescence based fluorometric analysis; format: cell-based; details: THP-1
T1 sequence (whole entry): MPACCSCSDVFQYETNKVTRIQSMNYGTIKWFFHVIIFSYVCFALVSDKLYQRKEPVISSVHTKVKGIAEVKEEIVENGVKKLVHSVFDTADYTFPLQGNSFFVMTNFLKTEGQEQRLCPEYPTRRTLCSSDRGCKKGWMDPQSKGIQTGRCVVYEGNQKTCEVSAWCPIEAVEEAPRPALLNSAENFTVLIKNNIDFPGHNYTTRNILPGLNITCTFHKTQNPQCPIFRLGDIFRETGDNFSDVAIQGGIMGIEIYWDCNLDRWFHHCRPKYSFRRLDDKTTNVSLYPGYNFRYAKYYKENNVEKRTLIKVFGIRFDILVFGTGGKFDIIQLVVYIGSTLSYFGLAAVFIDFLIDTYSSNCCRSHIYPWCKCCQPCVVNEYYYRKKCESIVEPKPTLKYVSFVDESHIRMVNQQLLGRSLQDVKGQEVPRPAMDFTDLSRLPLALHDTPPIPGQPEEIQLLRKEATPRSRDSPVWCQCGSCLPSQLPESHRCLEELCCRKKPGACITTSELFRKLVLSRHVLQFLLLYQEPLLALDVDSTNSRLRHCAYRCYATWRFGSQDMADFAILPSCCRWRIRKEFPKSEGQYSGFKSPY
Summary of the method: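 PMA-differentiated THP-1 macrophages (10^5 cells) in RPMI 1640 + 10% FBS pretreated with antagonist at 10^-5 mol/L, then LPS 10 μmol/L plus BzATP 70 μmol/L at 37 °C, 5% CO2; horseradish peroxidase (50 μg/mL) and luminol (50 μM) mixture added, chemiluminescence read on a fluorometer; cell-free H2O2 serves as positive control.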

| Compound | inhibition |
| --- | --- |
| O=C(NCc1ccc(Cl)cc1Cl)[C@@H]1COC(=O)N1c1cccs1 | Active |
| O=C(NCc1ccc(Cl)cc1Cl)[C@@H]1CCC(=O)N1c1cccs1 | Active |
| O=C(NCc1ccc(Cl)cc1Cl)[C@@H]1CCC(=O)N1c1nccs1 | Active |
| O=C(NCc1ccc(Cl)cc1Cl)[C@@H]1CCC(=O)N1c1cscn1 | Active |
| CN1C(=O)CC[C@H]1C(=O)NCc1cccc(C(F)(F)F)c1Cl [GSK1482160] | Active |

target: T1, P2X purinoceptor 7 (Homo sapiens); assay: Antagonist activity at P2X7 receptor in human THP-1 cells assessed as inhibition of LPS and BzATP-induced IL-1beta production at 10^-6 mol/L pretreated with compound followed by LPS/BzATP addition and measured after 2 to 6 hrs by ELISA; format: cell-based; details: TDE = time-dependent effect
Summary of the method: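 PMA (100nM)-differentiated THP-1 macrophages (RPMI 1640, 10% FCS), 10^6 cells, pretreated with antagonist at […], then challenged with LPS 10 μmol/L and BzATP 70 μmol/L at 37 °C, 5% CO2; IL1β measured by ELISA, including the 6 h point; mean ± SD, P<0.05 significant.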

| Compound | inhibition |
| --- | --- |
| O=C(NCc1ccc(Cl)cc1Cl)[C@@H]1COC(=O)N1c1cccs1 | Tde |
| O=C(NCc1ccc(Cl)cc1Cl)[C@@H]1CCC(=O)N1c1cccs1 | Tde |
| O=C(NCc1ccc(Cl)cc1Cl)[C@@H]1CCC(=O)N1c1nccs1 | Tde |
| O=C(NCc1ccc(Cl)cc1Cl)[C@@H]1CCC(=O)N1c1cscn1 | Tde |
| CN1C(=O)CC[C@H]1C(=O)NCc1cccc(C(F)(F)F)c1Cl [GSK1482160] | Tde |

target: T1, P2X purinoceptor 7 (Homo sapiens); assay: Antagonist activity at P2X7 receptor in human THP-1 cells assessed as inhibition of LPS and BzATP-induced IL-1beta production at 10^-5 mol/L pretreated with compound followed by LPS/BzATP addition and measured after 2 to 6 hrs by ELISA; format: cell-based; details: not given
Summary of the method: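 THP-1 monocytes grown in RPMI 1640 + 10% FCS, differentiated to macrophages with PMA (100nM); 10^6 cells pretreated with antagonist at 10^-5 mol/L, then exposed to LPS 10 μmol/L plus BzATP 70 μmol/L at 37 °C, 5% CO2; IL1β quantified by ELISA in samples at 2, 4 and 6 h; mean ± SD, significance P<0.05.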

| Compound | inhibition |
| --- | --- |
| O=C(NCc1ccc(Cl)cc1Cl)[C@@H]1COC(=O)N1c1cccs1 | Active |
| O=C(NCc1ccc(Cl)cc1Cl)[C@@H]1CCC(=O)N1c1cccs1 | Active |
| O=C(NCc1ccc(Cl)cc1Cl)[C@@H]1CCC(=O)N1c1nccs1 | Active |
| O=C(NCc1ccc(Cl)cc1Cl)[C@@H]1CCC(=O)N1c1cscn1 | Active |
| CN1C(=O)CC[C@H]1C(=O)NCc1cccc(C(F)(F)F)c1Cl [GSK1482160] | Active |

target: T2, P2X purinoceptor 7 (Homo sapiens, UniProt Q99572); assay: Displacement of [3H]-A804598 from human P2X7 expressed in human HEK293 cell membrane incubated for 1 hr by microplate scintillation counting method; format: cell membranes; details: not given
T2 sequence (Q99572 whole entry): T1 sequence (whole entry)

| Compound | IC50 [nM] | Ki [nM] |
| --- | --- | --- |
| O=C(NCc1ccc(Cl)cc1Cl)[C@@H]1COC(=O)N1c1cccs1 | 15100 | 3110 |
| O=C(NCc1ccc(Cl)cc1Cl)[C@@H]1CCC(=O)N1c1cccs1 | 720 | 147 |
| O=C(NCc1ccc(Cl)cc1Cl)[C@@H]1CCC(=O)N1c1nccs1 | 2380 | 489 |
| O=C(NCc1ccc(Cl)cc1Cl)[C@@H]1CCC(=O)N1c1cscn1 | 384 | 78 |
| CN1C(=O)CC[C@H]1C(=O)NCc1cccc(C(F)(F)F)c1Cl [GSK1482160] | 332 | 68 |

target: T1, P2X purinoceptor 7 (Homo sapiens); assay: Inhibition of human P2X7 expressed in human HEK293 cells assessed as reduction in BzATP-stimulated TO-PRO-3 incorporation at 10 uM preincubated with compound and TO-PRO-3 for 15 mins prior to BzATP addition and measured after 1 hr by Fluo-3AM dye based flow cytometry relative to control; format: cell-based; details: not given
Summary of the method: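 HEK-293 cells overexpressing human P2RX7 loaded with Fluo-3 AM, then incubated with TO-PRO-3 (large pore uptake) and propidium iodide (viability) plus compound (10⁻⁵ M single point) for 15 min before BzATP 100 µM. After 1 h, flow cytometry; percentage of Fluo-3/TO-PRO-3 double-positive cells calculated. Mean of n ≥ 2 with positive control.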

| Compound | inhibition [%] |
| --- | --- |
| O=C(NCc1ccc(Cl)cc1Cl)[C@@H]1COC(=O)N1c1cccs1 | 80 |
| O=C(NCc1ccc(Cl)cc1Cl)[C@@H]1CCC(=O)N1c1cccs1 | 98 |
| O=C(NCc1ccc(Cl)cc1Cl)[C@@H]1CCC(=O)N1c1nccs1 | 83 |
| O=C(NCc1ccc(Cl)cc1Cl)[C@@H]1CCC(=O)N1c1cscn1 | 98 |
| CN1C(=O)CC[C@H]1C(=O)NCc1cccc(C(F)(F)F)c1Cl [GSK1482160] | 98 |

target: T1, P2X purinoceptor 7 (Homo sapiens); assay: Antagonist activity at P2X7R in human THP1 cells assessed as inhibition of LPS and BzATP-induced mature form of IL-1beta expression in whole cell extract at 10^-6 mol/L pretreated with compound followed by LPS/BzATP addition and measured after 2 to 6 hrs by Western blot analysis; format: cell-based; details: THP-1

| Compound | inhibition |
| --- | --- |
| O=C(NCc1ccc(Cl)cc1Cl)[C@@H]1CCC(=O)N1c1cccs1 | Active |

target: T1, P2X purinoceptor 7 (Homo sapiens); assay: Antagonist activity at P2X7R in human THP1 cells assessed as inhibition of LPS and BzATP-induced cell death at 10^-6 mol/L pretreated with compound followed by LPS/BzATP addition and measured after 4 hrs by sytox green dye based flow cytometry; details: THP-1

| Compound | inhibition |
| --- | --- |
| O=C(NCc1ccc(Cl)cc1Cl)[C@@H]1CCC(=O)N1c1cccs1 | Active |

target: T1, P2X purinoceptor 7 (Homo sapiens); assay: Antagonist activity at P2X7R in human THP1 cells assessed as inhibition of LPS and BzATP-induced cell death at 10^-6 mol/L pretreated with compound followed by LPS/BzATP addition and measured after 6 hrs by sytox green dye based flow cytometry; details: THP-1

| Compound | inhibition |
| --- | --- |
| O=C(NCc1ccc(Cl)cc1Cl)[C@@H]1CCC(=O)N1c1cccs1 | inactive |

system: HEK293; assay: Cytotoxicity against human HEK293 cells assessed as reduction in cell viability at 10^-5 mol/L incubated for 72 hrs; format: cell-based; details: hek293, 72 h, 10 µM
Summary of the method: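 Wild-type and P2RX7-transfected HEK293 cells exposed to compound for 72 hours; viability compared against untreated control.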

| Compound | Activity |
| --- | --- |
| O=C(NCc1ccc(Cl)cc1Cl)[C@@H]1COC(=O)N1c1cccs1 | Non-Toxic |
| O=C(NCc1ccc(Cl)cc1Cl)[C@@H]1CCC(=O)N1c1cccs1 | Non-Toxic |
| O=C(NCc1ccc(Cl)cc1Cl)[C@@H]1CCC(=O)N1c1nccs1 | Non-Toxic |
| O=C(NCc1ccc(Cl)cc1Cl)[C@@H]1CCC(=O)N1c1cscn1 | Non-Toxic |

target: T3, P2X purinoceptor 1 (Homo sapiens) (UniProt P51575); assay: Antagonist activity at P2X1 receptor in human platelet assessed as inhibition of thrombin-induced platelet aggregation at 10 '-5 to 10^-6 mol/L pretreated with compound and LPS/BzATP for 10 mins followed by thrombin addition and measured for 8 mins by aggregometry analysis; format: cell-based; details: not given
T3 sequence (whole entry): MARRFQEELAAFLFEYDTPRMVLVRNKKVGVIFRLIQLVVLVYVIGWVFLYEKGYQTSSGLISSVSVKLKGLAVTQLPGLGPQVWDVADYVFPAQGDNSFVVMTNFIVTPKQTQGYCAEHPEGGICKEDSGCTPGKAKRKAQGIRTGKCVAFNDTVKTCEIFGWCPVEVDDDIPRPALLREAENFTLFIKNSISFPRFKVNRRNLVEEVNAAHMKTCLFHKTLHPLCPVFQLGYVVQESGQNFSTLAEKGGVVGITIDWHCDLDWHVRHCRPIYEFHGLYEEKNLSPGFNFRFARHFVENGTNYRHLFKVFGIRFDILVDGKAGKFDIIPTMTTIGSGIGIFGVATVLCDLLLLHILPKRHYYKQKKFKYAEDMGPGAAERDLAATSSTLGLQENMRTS

| Compound | Activity |
| --- | --- |
| O=C(NCc1ccc(Cl)cc1Cl)[C@@H]1COC(=O)N1c1cccs1 | inactive |
| O=C(NCc1ccc(Cl)cc1Cl)[C@@H]1CCC(=O)N1c1cccs1 | inactive |
| O=C(NCc1ccc(Cl)cc1Cl)[C@@H]1CCC(=O)N1c1nccs1 | inactive |
| O=C(NCc1ccc(Cl)cc1Cl)[C@@H]1CCC(=O)N1c1cscn1 | inactive |

system: not listed separately; assay: Solubility of compound in saline at 1mg/ml; format: physicochemical; details: buffer

| Compound | solubility |
| --- | --- |
| O=C(NCc1ccc(Cl)cc1Cl)[C@@H]1COC(=O)N1c1cccs1 | Insoluble |
| O=C(NCc1ccc(Cl)cc1Cl)[C@@H]1CCC(=O)N1c1cccs1 | Insoluble |
| O=C(NCc1ccc(Cl)cc1Cl)[C@@H]1CCC(=O)N1c1nccs1 | Insoluble |
| O=C(NCc1ccc(Cl)cc1Cl)[C@@H]1CCC(=O)N1c1cscn1 | Insoluble |
| CN1C(=O)CC[C@H]1C(=O)NCc1cccc(C(F)(F)F)c1Cl [GSK1482160] | Insoluble |

system: not listed separately; assay: Metabolic stability in human liver microsomes assessed as intrinsic clearance at 0.2 mg/ml incubated for 60 mins by UPLC/MS-MS analysis; format: ADME, Microsome; details: read-out: CLH

| Compound | microsomal CLint [µL/min/mg] |
| --- | --- |
| O=C(NCc1ccc(Cl)cc1Cl)[C@@H]1COC(=O)N1c1cccs1 | 663 |
| O=C(NCc1ccc(Cl)cc1Cl)[C@@H]1CCC(=O)N1c1cccs1 | 1070 |
| O=C(NCc1ccc(Cl)cc1Cl)[C@@H]1CCC(=O)N1c1nccs1 | 253 |
| O=C(NCc1ccc(Cl)cc1Cl)[C@@H]1CCC(=O)N1c1cscn1 | 379 |
| CN1C(=O)CC[C@H]1C(=O)NCc1cccc(C(F)(F)F)c1Cl [GSK1482160] | 2.8 |

system: not listed separately; assay: Metabolic stability in human liver microsomes assessed as half life at 0.2 mg/ml incubated for 60 mins by UPLC/MS-MS analysis; format: ADME, Microsome; details: not given

| Compound | half-life [min] |
| --- | --- |
| O=C(NCc1ccc(Cl)cc1Cl)[C@@H]1COC(=O)N1c1cccs1 | 1.4 |
| O=C(NCc1ccc(Cl)cc1Cl)[C@@H]1CCC(=O)N1c1cccs1 | 1.5 |
| O=C(NCc1ccc(Cl)cc1Cl)[C@@H]1CCC(=O)N1c1nccs1 | 7.5 |
| O=C(NCc1ccc(Cl)cc1Cl)[C@@H]1CCC(=O)N1c1cscn1 | 4.8 |
| CN1C(=O)CC[C@H]1C(=O)NCc1cccc(C(F)(F)F)c1Cl [GSK1482160] | 800 |

system: not listed separately; assay: Drug metabolism in mouse measured after 40 mins; format: ADME; details: read-out: Drug metabolism

| Compound | metabolised at 40 min [%] |
| --- | --- |
| O=C(NCc1ccc(Cl)cc1Cl)[C@@H]1COC(=O)N1c1cccs1 | 100 |
| O=C(NCc1ccc(Cl)cc1Cl)[C@@H]1CCC(=O)N1c1cccs1 | 100 |
| O=C(NCc1ccc(Cl)cc1Cl)[C@@H]1CCC(=O)N1c1nccs1 | 93 |
| O=C(NCc1ccc(Cl)cc1Cl)[C@@H]1CCC(=O)N1c1cscn1 | 98 |
| CN1C(=O)CC[C@H]1C(=O)NCc1cccc(C(F)(F)F)c1Cl [GSK1482160] | 4.4 |

system: not listed separately; assay: Metabolic stability in human hepatocytes; format: ADME, cell-based, Hepatocyte; details: not given

| Compound | Stability |
| --- | --- |
| O=C(NCc1ccc(Cl)cc1Cl)[C@@H]1CCC(=O)N1c1cccs1 | Unstable |
| O=C(NCc1ccc(Cl)cc1Cl)[C@@H]1CCC(=O)N1c1nccs1 | Unstable |
| O=C(NCc1ccc(Cl)cc1Cl)[C@@H]1CCC(=O)N1c1cscn1 | Unstable |
| CN1C(=O)CC[C@H]1C(=O)NCc1cccc(C(F)(F)F)c1Cl [GSK1482160] | Stable |
